AI-2 QS mod: Vibrio harveyi AI-2 quorum sensing modulators, primary screen, JMH597 strain, luminescence/OD600 ratio. 0.4% of 300,000 active. Vibrio harveyi JMH597 AI-2 luminescence/OD600 ratio, 9 h; stronger effect = lower value; strain lacks LuxN and CqsS sensors; 0 = neutral-control median. activity change, % at 7.5 µM; in the data active = activity change below about -75%, passing the limit was not always enough;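 note: luminescence divided by OD600 gain over 9 h not by final OD600 alone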
T cruzi repl: inhibitors of intracellular T. cruzi growth, primary screen, luminescence, NIH3T3 host cells | T. cruzi beta-gal in NIH3T3, 90 h | inhibition, % (test concentration not listed) | 1.4% of 300,000 active;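 active = mean inhibition across valid replicates above about 55%, limit read from the data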;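 note: signal also drops with host cell toxicity which is not excluded here; higher percent means less beta-gal luminescence so fewer parasites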
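Read-out: Parasite load inhibition, % | Test system: Mouse NIH/3T3 fibroblasts infected with β-gal-expressing T. cruzi Tulahuen C4 | Amount: 5,000 cells/well | Medium: DMEM, 2% fetal bovine serum | Signal: GalScreen β-gal luminescence, detergent lysis, 60 min | Timing: 3 h attach, ≥90 h co-culture | Also added: Tulahuen C4 trypomastigotes, 5000/well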
PolyA inh: polyadenylation inhibitors in yeast reporter cells, primary screen, luminescence, S. cerevisiae; S. cerevisiae SKY197-pL101 polyadenylation reporter, beta-gal luminescence; efflux-impaired pdr1/pdr3 knockout yeast; score 100 = 6 SD above DMSO; activity score, % at 12 µM; 0.02% of 300,000 active;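 active = lowest replicate activity score at least 50, where 100 means six control SD above control mean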;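 note: yeast exposed to compound for 9 h at 30 °C; higher score means more reporter readthrough which indicates perturbed polyadenylation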
Efflux pump mplx: inhibitors of Candida efflux pumps in yeast, primary screen, S. cerevisiae, Nile Red, multiplex; AID 485275, 2010; 0.44% of 330,000 active; inhibition, % at 10 µM; S. cerevisiae Candida pump triplex;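 active = plate passing quality check with inhibition over a set limit, or well fluorescence over plate mean plus 4 SD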;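 note: Nile Red retained in pooled yeast measured as flow cytometry median fluorescence; higher means more Nile Red kept so more efflux inhibition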
HDAC3 inhib: HDAC3 deacetylase inhibitors, primary screen, biochemical, fluorescence, cell-free homogeneous; Histone deacetylase 3 (Homo sapiens), O15379; recombinant HDAC3, fluorogenic peptide/trypsin coupled; inhibition, % at 8.3 µM; 0.15% of 320,000 active; AID 2718, 2010; in the data active = inhibition above about 26%, passing the limit was not always enough
Target sequence (O15379 whole entry, looked up): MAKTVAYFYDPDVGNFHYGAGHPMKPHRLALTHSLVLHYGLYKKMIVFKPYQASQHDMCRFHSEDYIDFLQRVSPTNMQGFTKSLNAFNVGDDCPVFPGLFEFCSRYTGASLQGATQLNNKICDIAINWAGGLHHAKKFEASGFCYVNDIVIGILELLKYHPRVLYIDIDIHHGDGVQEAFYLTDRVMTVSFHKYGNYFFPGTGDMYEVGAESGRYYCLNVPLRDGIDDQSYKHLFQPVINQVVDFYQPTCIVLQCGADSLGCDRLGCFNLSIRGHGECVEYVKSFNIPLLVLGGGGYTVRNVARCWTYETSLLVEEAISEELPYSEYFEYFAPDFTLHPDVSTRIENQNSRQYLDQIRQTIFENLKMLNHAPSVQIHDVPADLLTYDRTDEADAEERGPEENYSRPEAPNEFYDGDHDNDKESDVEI
Numbers stand for hits; – = inactive; · = no result given. The list is not random: actives were taken first. Their share in the collection is about 2.2%.

SMILES | AI-2 QS mod | T cruzi repl | PolyA inh | Efflux pump mplx | HDAC3 inhib
Nc1c(-c2ccccc2)c(CSc2nc3ccccc3[nH]2)nn1-c1ccc(Cl)cc1 | – | 64.1 | – | – | –
CCC(=O)N1c2ccccc2NC2=C(C(=O)CC(C)(C)C2)C1c1ccc(O)c(OC)c1 (stereo not drawn) | – | – | – | – | –
Cc1ccc(OCCN2CCN(c3nc(NCc4ccco4)c4ccccc4n3)CC2)cc1 | – | 70 | – | – | –
O=C(NS(=O)(=O)Oc1ccc(Cl)cc1)OC[C@@H]1CCCN2CCCC[C@H]12 | – | – | – | – | –
Cc1ccc(C)c2nc3sc(C(=O)N4CCCc5ccccc54)c(N)c3cc12 | – | 65.9 | – | – | –
O=C(NC(N1CCOCC1)C(Cl)(Cl)Cl)c1cc([N+](=O)[O-])cc([N+](=O)[O-])c1 (stereo not drawn) | – | 93.5 | – | – | –
O=C(Nc1ccc(CN2CCCCC2)cc1)Nc1ccc(Br)cc1Cl | – | – | – | – | –
Cc1cccc2c(N)c3c(nc12)N(C)CC3 | – | – | – | – | –
O=C(Nc1cc(Sc2ccccn2)cc([N+](=O)[O-])c1)c1cccc(Cl)c1 | – | 59 | – | – | –
COCCn1c(SCC(=O)NC2CCCC2)nnc1C(C)C | – | – | – | – | –
CCOc1ccc(Nc2ccnc3cc(Cl)ccc23)cc1 | – | – | – | – | –
Cc1ccc(S(=O)(=O)N2CCCCC2)cc1NC(=O)CNC(C)c1ccc(Cl)c(Cl)c1 (stereo not drawn) | · | · | · | – | –
Cc1nn2c(NCc3ccccn3)cc(C(C)(C)C)nc2c1-c1ccccc1 | – | 56.7 | – | – | –
CCc1sc(C(=O)Nc2ncccc2O)cc1C | – | – | – | – | 76
CCCCOC(=O)Nc1nnc(C(C)C)s1 | – | 64.3 | – | – | –
Cc1ccc(NC(=O)C2Cc3ccccc3CN2C(=O)c2ccco2)cc1S(=O)(=O)N(C)C (stereo not drawn) | – | – | – | – | –
CC(C)(C)n1nnnc1C(c1cccs1)N1CCCC2(CCCCC2)C1 (stereo not drawn) | – | 63 | – | – | –
CCOc1cc(C(=O)Nc2ccccc2N2CCOCC2)ccc1OCC(=O)N1CCOCC1 | · | · | · | – | –
Cc1ccc(OCC(=O)N2N=C(c3ccc(Cl)cc3)CC2c2ccco2)c([N+](=O)[O-])n1 (stereo not drawn) | – | – | – | – | –
Cc1ccc(C)c(NC(=O)c2cccc(Oc3ccc([N+](=O)[O-])cc3Cl)c2)c1 | – | 55.2 | – | – | –
Cc1cccc(C(=O)NC(C(=O)Nc2nc(-c3ccccn3)cs2)C(C)C)c1 (stereo not drawn) | – | 82.3 | – | – | –
O=C(Nc1ccccc1NS(=O)(=O)c1ccc(F)cc1)C1CCC1 | – | – | – | – | –
C[n+]1c2n(c3ccccc31)N=C(c1ccc(-c3ccccc3)cc1)CS2 | – | 60.3 | – | – | ·
Cc1cccc(Nc2nc(-c3ccccn3)cs2)n1 | – | 58.7 | – | – | –
Nc1c(C(=O)c2ccccc2)sc2nsc(SCCN3CCCC3)c12 | · | 55 | – | – | –
SMILES | AI-2 QS mod | T cruzi repl | PolyA inh | Efflux pump mplx | HDAC3 inhib
CN1CCN(C(c2ccc(Br)cc2)c2cc(Cl)c3cccnc3c2O)CC1 (stereo not drawn) | -141.2 | – | – | – | –
O=C1COc2ccc(C(=O)COC(=O)Cc3ccc(F)cc3)cc2N1 | -82 | – | – | – | –
CC(CC(=O)N1CCN(c2ccc(C(F)(F)F)cn2)CC1)n1ccnc1 (stereo not drawn) | – | 67.5 | – | – | –
COc1ccc(S(=O)(=O)N2CCOCC2)cc1NC(=O)CN1C(=O)NC2(CCCCC2C)C1=O (stereo not drawn) | · | · | · | – | –
C[C@H]1CC[C@@]2(O[C@H](CCO)C[C@H](O)[C@H]2O)O1 | – | – | – | – | –
COC(=O)C(/C=N/OCc1ccc([N+](=O)[O-])cc1)NC(=O)c1ccccc1 (stereo not drawn) | – | – | – | – | 44
NC1=NC[C@@H](CC2CCCCC2)N1CCc1cc(C(F)(F)F)cc(C(F)(F)F)c1 | · | · | · | – | –
COc1ccc(S(=O)(=O)/N=C2\C=C(Nc3ccc(O)cc3)C(=O)c3ccccc32)cc1 | – | 67 | – | – | –
O=C1OC(c2ccc(F)cc2)=C/C1=C\c1ccc(O)cc1 | – | – | – | – | –
CN(C)CCCNc1oc(-c2ccccc2Cl)nc1S(=O)(=O)c1ccc(F)cc1 | – | 62.1 | – | – | –
Cc1ncc(CN2CCCC(CCC(=O)NCc3ccc(F)c(F)c3)C2)s1 (stereo not drawn) | – | 61.3 | – | – | –
CC(C)=CCCC(C)N(C=O)C(C)CCC=C(C)C (stereo not drawn) | – | – | – | – | –
CC(C)(C)c1cc(C(=O)NCCN2CCCC2)cc(C(C)(C)C)c1 | – | 71.0 | – | – | –
CCN1CCN(c2ccc(S(=O)(=O)N3CCCCC3)cc2NC(=O)c2cc3ccccc3o2)CC1 | – | 76 | – | – | –
CCN(CC)S(=O)(=O)c1ccc(N2CCN(C)CC2)c(NC(=O)COc2ccc(F)cc2Cl)c1 | – | 59 | – | – | –
Cc1ccc(CNC(=O)Nc2ccc3c(c2)N(C)C(=O)CS3)cc1 | -78 | – | – | – | –
CSc1nc(-c2ccc(C)cc2)nc(C(Cl)Cl)n1 | – | 56 | – | – | –
COc1cc(SC)ccc1C(=O)Nc1ccc(OCC(=O)N2CCOCC2)cc1 | – | – | – | · | ·
COCCN(CC(=O)Nc1ccccc1C(F)(F)F)C(=O)c1ccc(-n2cccn2)cc1 | · | · | · | – | –
Cc1ccc(-n2c(SCC(N)=O)nc3c(oc4ccccc43)c2=O)cc1 | – | – | – | – | –
Cc1cccc(CN2C(=O)c3ccccc3S(=O)(=O)c3ccc(C(=O)NCCCN4CCCC4)cc32)c1 | – | – | – | – | ·
O=C(c1ccc(Cn2cc(Cl)c([N+](=O)[O-])n2)cc1)N1CCN(Cc2ccccc2)CC1 | – | – | – | – | –
CCCCN=Cc1c(C)[nH]n(-c2ccccc2)c1=S | – | – | – | – | –
Cc1cccc(C(=O)OCC(=O)NCC2COc3ccccc3O2)c1 (stereo not drawn) | · | · | · | – | –
CCOC(=O)/C(=N\Nc1ccc(OC)cc1)c1csc(Nc2ccccc2)n1 | – | 81 | – | – | –
CC(=Nc1ccc(Br)cc1)c1sc2ccccc2c1O | – | 60 | – | – | –
Clc1ccc2c(N/N=C/c3cccc(Br)c3)ccnc2c1 | – | – | – | – | –
Cc1ccc(CN2CC(C(=O)N3CCN(c4ccccc4Cl)CC3)CC2=O)cc1 (stereo not drawn) | · | · | · | – | –
O=C(NCC1CC1)C1(C(F)(F)F)C/C(=C\Cc2ccccc2)CCCO1 (stereo not drawn) | – | – | – | – | –

Screens as filed in PubChem BioAssay.
